Test results: ChEMBL document CHEMBL5325460, “Versatile anti-infective properties of pyrido- and dihydropyrido[2,3-d]pyrimidine-based compounds” (Bioorg Med Chem, 2023)

Experiments:
[1] = Cytotoxicity against African green monkey Vero cells assessed as reduction in cell viability measured after 3 days by MTT assay; assay type: toxicity, cell-based; conditions: chlorocebus sabaeus, time 3 day
Summary of the method: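 Vero cells held 3 days with graded doses in RPMI 1640 with 5% FBS. Viability read by MTT colorimetry at 540 nm. CC50 from concentration–response curves against untreated controls; means of at least three independent experiments.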

Leishmania major [2] = test: Antileishmanial activity against Leishmania major promastigotes assessed as parasite growth inhibition measured after 72 hrs by MTT based ELISA reader analysis
[3] = molecular target: Human immunodeficiency virus type 1 reverse transcriptase (Human immunodeficiency virus 1, UniProt Q72547); test: Inhibition of wild type HIV-1 reverse transcriptase RNase-associated RNase H activity using RNA/DNA template-primer as substrate
Summary of the method: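 RNase H activity of wild-type RT, run independently of RDDP, with RDS1759 as positive control. Assays in triplicate; IC50 reported ± error.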

[4] = Selectivity index, ratio of CC50 for cytotoxicity against African green monkey Vero cells to IC50 for antiparasitic activity against Toxoplasma gondii RH tachyzoites infected in African monkey Vero cells; assay type: toxicity, cell-based; conditions: read-out: Ratio CC50/IC50
Summary of the method: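 SI = Vero CC50 (3-day MTT, 540 nm read) divided by T. gondii RH IC50 (Vero host cells, microscopic count of infected cells); both values from concentration–response curves at 72 h.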

Leishmania major [5] = test: Antileishmanial activity against Leishmania major amastigotes infected in mouse macrophages assessed as parasite growth inhibition measured after 72 hrs by MTT based ELISA reader analysis; assay type: functional, organism-based; conditions: Macrophage
Summary of the method: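 L. major promastigotes from a patient isolate; amastigotes from infected BALB/c mice, grown inside mouse macrophages. Viable parasites read by MTT absorbance at 570 nm.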

Toxoplasma gondii = test: Antiparasitic activity against Toxoplasma gondii RH tachyzoites infected in African green monkey Vero cells assessed as parasitic growth inhibition incubated for 72 hrs by inverted microscopic analysis; assay type: functional, organism-based
Summary of the method: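 RH-strain tachyzoites grown on Vero host cells in RPMI 1640 with 10% FBS and exposed to a range of concentrations, with atovaquone as positive control. Infected cells counted under an inverted microscope; inhibition % = (1 − infected treated / infected control) × 100. IC50 from concentration–response curves at 72 h; means of at least three independent experiments.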

Row | Structure (SMILES) | CC50 at 72 h [1] [µM] | IC50 (Leishmania major [2]) [µM] | IC50 [3] [µM] | selectivity ratio [4] | IC50 (Leishmania major [5]) [µM] | IC50 (Toxoplasma gondii) [µM]
1 | COc1ccc(C2C3=C(Nc4[nH]c(=O)[nH]c(=O)c42)c2ccccc2C3=O)cc1OC (stereo not drawn) | 8.03 | > 31 | 20.3 | 1.1 | 6.94 | 7.31
2 | COc1ccc(-c2c3c(nc4[nH]c(=O)[nH]c(=O)c24)-c2ccccc2C3=O)cc1OC | 0.87 | 29.4 | – | 0.78 | 6.73 | 1.12
3 | COc1cc(C2C3=C(Nc4[nH]c(=O)[nH]c(=O)c42)c2ccccc2C3=O)cc(Br)c1OC (stereo not drawn) | 0.5 | > 25.9 | – | 0.69 | 16.4 | 0.73
4 | COc1cc(-c2c3c(nc4[nH]c(=O)[nH]c(=O)c24)-c2ccccc2C3=O)cc(Br)c1OC | 2.31 | 26 | – | 1.24 | 16.2 | 1.87
5 | CCOC(=O)C(=O)CC(=O)/C=C/c1cccn1Cc1ccccc1Cl | – | – | 8.7 | – | – | –
6 | COc1cc(C2C3=C(Nc4[nH]c(=O)[nH]c(=O)c42)c2ccccc2C3=O)cc(OC)c1OC (stereo not drawn) | 2.1 | > 28.8 | 21.5 | 0.76 | 21.2 | 2.77
7 | COc1cc(C2C3=C(Nc4[nH]c(=O)[nH]c(=O)c42)c2ccccc2C3=O)cc(I)c1OC (stereo not drawn) | 0.42 | > 23.6 | – | 0.89 | 14 | 0.47
8 | O=C1C2=C(Nc3[nH]c(=O)[nH]c(=O)c3C2c2cccc(Br)c2)c2ccccc21 (stereo not drawn) | 16.1 | 11.6 | – | 1.42 | 36.5 | 11.4
9 | COc1cc(C2C3=C(Nc4[nH]c(=O)[nH]c(=O)c42)c2ccccc2C3=O)cc(OC)c1O (stereo not drawn) | 6.08 | 31.7 | 17.1 | 0.55 | 21.2 | 11
10 | COc1ccc(C2C3=C(Nc4[nH]c(=O)[nH]c(=O)c42)c2ccccc2C3=O)cc1F (stereo not drawn) | 7.16 | 7.16 | – | 0.74 | 16.9 | 9.71
11 | COc1cc(-c2c3c(nc4[nH]c(=O)[nH]c(=O)c24)-c2ccccc2C3=O)cc(OC)c1OC | 2.02 | > 29 | – | 0.97 | 5.8 | 2.09
12 | COc1cc(C2C3=C(Nc4[nH]c(=O)[nH]c(=O)c42)c2ccccc2C3=O)cc(Cl)c1OC (stereo not drawn) | 0.3 | > 28.6 | – | 0.73 | 6.17 | 0.41
13 | O=C1C2=C(Nc3[nH]c(=O)[nH]c(=O)c3C2c2cccc(O)c2)c2ccccc21 (stereo not drawn) | 9.46 | > 34.8 | 93.4 | 0.4 | 27 | 23.7
14 | COc1ccc(C2C3=C(Nc4[nH]c(=O)[nH]c(=O)c42)c2ccccc2C3=O)cc1Br (stereo not drawn) | 1.73 | > 27.6 | – | 0.96 | 1.9 | 1.81
15 | COc1cc(-c2c3c(nc4[nH]c(=O)[nH]c(=O)c24)-c2ccccc2C3=O)cc(Cl)c1OC | 0.85 | 28.2 | – | 1.23 | 18.6 | 0.69
16 | COc1ccc(-c2c3c(nc4[nH]c(=O)[nH]c(=O)c24)-c2ccccc2C3=O)cc1F | 4.11 | 6.68 | – | 0.44 | 15.7 | 9.25
17 | COc1ccc(C2C3=C(Nc4[nH]c(=O)[nH]c(=O)c42)c2ccccc2C3=O)cc1O (stereo not drawn) | 8.99 | > 32.1 | > 100 | 0.79 | 21.3 | 11.4
18 | COc1ccc(-c2c3c(nc4[nH]c(=O)[nH]c(=O)c24)-c2ccccc2C3=O)cc1Br | 9.55 | 25.1 | – | 0.91 | 35.8 | 11.8
19 | COc1ccc(C2C3=C(Nc4[nH]c(=O)[nH]c(=O)c42)c2ccccc2C3=O)cc1C (stereo not drawn) | 2.89 | > 32.3 | – | 0.3 | 22.2 | 9.81
20 | O=C1C2=C(Nc3[nH]c(=O)[nH]c(=O)c3C2c2ccc(O)c(O)c2)c2ccccc21 (stereo not drawn) | 7.03 | > 33.3 | 11.2 | 0.7 | > 33.3 | 9.99
21 | COc1cc(C2C3=C(Nc4[nH]c(=O)[nH]c(=O)c42)c2ccccc2C3=O)ccc1O (stereo not drawn) | 6.16 | 35.4 | > 100 | 0.74 | 21.3 | 8.35
22 | O=C1C2=C(Nc3[nH]c(=O)[nH]c(=O)c3C2c2ccc(O)cc2)c2ccccc21 (stereo not drawn) | 3.95 | > 34.8 | > 100 | 0.2 | 22 | 20
23 | COc1cc(-c2c3c(nc4[nH]c(=O)[nH]c(=O)c24)-c2ccccc2C3=O)cc(I)c1OC | 2.22 | 23 | – | 0.9 | 15.4 | 2.47
24 | C[C@@H]1[C@H](O)[C@@H](C)/C=C/C=C/C=C/C=C/C=C/C=C/C=C/[C@H](O[C@@H]2O[C@H](C)[C@@H](O)[C@H](N)[C@@H]2O)C[C@@H]2O[C@](O)(C[C@@H](O)C[C@@H](O)[C@H](O)CC[C@@H](O)C[C@@H](O)CC(=O)O[C@H]1C)C[C@H](O)[C@H]2C(=O)O [AMPHOTERICIN B] | – | 0.83 | – | – | – | –
25 | O=C1C(O)=C([C@H]2CC[C@H](c3ccc(Cl)cc3)CC2)C(=O)c2ccccc21 [ATOVAQUONE] | 9.5 | – | – | 136 | – | 0.07
